Casp6 inh = human caspase-6 inhibitors, primary screen, biochemical, VEID-R110 fluorescence, single point, set 2 | actives 0.53% (n = 350,000) | P55212 | inhibition, % at 12.5 µM | purified caspase-6, Z-VEID-R110 cleavage fluorescence;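 active = mean inhibition across replicates at least about 35%, with every replicate also reaching that limit, limit read from the data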;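 note: 0% = median of neutral control wells and 100% = no fluorescence left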
NSD2 inh = NSD2 histone methyltransferase inhibitors, primary screen, biochemical, AlphaScreen, single concentration, set 2; NSD2 peptide methylation, 120 min; actives 0.54% (n = 310,000); Histone-lysine N-methyltransferase NSD2 (Homo sapiens), O96028; inhibition, % at 12.5 µM; in the data active = inhibition above about 50%
CaV13 ICDI inh = Disruptors of the CACNA1D IQ motif to Ca2+-dependent inactivation inhibitor domain association, primary screening, Förster resonance energy transfer in intact living …. HEK cells, CFP/YFP FRET ICDI-IQ, plate reader, 10 min; percent FRET-ratio fall versus neutral wells. inhibition, % at 12.3 µM. actives 0.098% (n = 340,000). AID 743397;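 active = mean replicate inhibition of at least 30% and at least 1% of replicates passing that level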;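 note: 0% = median of the neutral control wells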
FN deposition inh = inhibitors of fibronectin matrix deposition, primary screen, AH1F cells, Alexa488-fibronectin fluorescence, plate reader; AH1F fibroblasts, overnight; inhibition, % at 12.6 µM; actives 0.086% (n = 350,000); AID 743247, 2014;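 active = mean inhibition across replicates of 30% or more, regardless of how many single replicates reach that level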;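 note: positive control wells lacked labelled fibronectin entirely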
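Assay system: AH1F fibroblast monolayer, labelled fibronectin deposition. Amount: 10000 cells per well. Also added: labelled fibronectin 24 nM. Compound: single-point pinned compound. Incubation: cell attachment 1 h, compound and FN exposure overnight. Detection: fluorescence after three HBSS washes, excitation 485 nm, emission 525 nm. Read-out: inhibition of fibronectin deposition signal.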
NPR2 activator = human GC-B receptor activators, primary screen, HEK293 GC-B cells, cGMP TR-FRET, EC30 CNP | actives 0.11% (n = 370,000) | activation, % at 10 µM | AID 1920062, 2024 | 0% at EC30 CNP, 100% saturating CNP;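 active = activation at 10 µM reaching about 35% in either raw or pattern-adjusted values, limit read from the data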
NPR1 activator = GC-A stimulated cGMP production enhancers – HEK293 GC-A cells, cGMP TR-FRET, EC30 ANP, primary screen; 0% at EC30 ANP, 100% saturating ANP; activation, % at 10 µM; actives 0.14% (n = 370,000); in the data active = activation above about 40%
* hit, by the source's call. Only some compounds are listed: those with a hit (about 0.99% of all), similar ones and a draw of the others.

For CCOC(=O)c1ccc(NC(=O)Cn2ncc(Cl)c(Cl)c2=O)cc1 the results were Casp6 inh 2, NSD2 inh 9, CaV13 ICDI inh 5, FN deposition inh 32*, NPR2 activator 25 and NPR1 activator 61*.
`O=S(=O)(Nc1ccccc1)c1cccc2nsnc12` gave Casp6 inh 36*, NSD2 inh -1, CaV13 ICDI inh -2, FN deposition inh -1, NPR2 activator 1 and NPR1 activator 0.
O=C(O)c1ccc(S(=O)(=O)/N=C2\C=C(Nc3ccccc3F)C(=O)c3ccccc32)cc1 was read as Casp6 inh 99*, NSD2 inh 120*, CaV13 ICDI inh -7, FN deposition inh 13, NPR2 activator -4 and NPR1 activator 2.
`C[C@H](CO)N1C[C@H](C)[C@H](CN(C)Cc2cccc(C(F)(F)F)c2)Oc2ncccc2C1=O` gave FN deposition inh -6.
NS(=O)(=O)c1ccc(CNC(=O)/C=C/c2ccco2)cc1 was read as Casp6 inh 36*, NSD2 inh 42, CaV13 ICDI inh -5, FN deposition inh -2, NPR2 activator -1 and NPR1 activator 1.
For O=C(O)C1Nc2c(O)cc(Cl)c([N+](=O)[O-])c2C2C=CCC12 (stereo unspecified) the results were Casp6 inh 98*, CaV13 ICDI inh -6, FN deposition inh 1, NPR2 activator -5 and NPR1 activator -12.
`Cn1c(=O)[nH]c(=O)c2c1nc(CN1CCOCC1)n2CCc1ccccc1` gave NSD2 inh 18, CaV13 ICDI inh -6, NPR2 activator -2 and NPR1 activator -3.
O=S(=O)(Nc1ccc(C(O)(C(F)(F)F)C(F)(F)F)cc1)c1ccc(-c2ccccc2)s1 was read as NSD2 inh 17.
CCCCCc1ccc(CC(=O)N2CCOCC2)cc1 was read as Casp6 inh 50*, NSD2 inh -1, CaV13 ICDI inh -6, FN deposition inh 13, NPR2 activator -1 and NPR1 activator 5.
Screening O=C(Nc1c(-c2ccccc2)[nH][nH]c1=O)c1ccc2c(c1)OCO2 returned Casp6 inh 4, CaV13 ICDI inh -5, FN deposition inh 3, NPR2 activator -5 and NPR1 activator 0.
Screening Cn1c(SCC(=O)NC2CCCCC2)nnc1-c1ccccn1 returned Casp6 inh 39*, NSD2 inh -2, NPR2 activator -1 and NPR1 activator -2.
`Cc1nc(NC(=O)COC(=O)/C=C/c2ccco2)c(Cl)cc1Cl` gave Casp6 inh 50*, NSD2 inh 1, CaV13 ICDI inh -2, FN deposition inh -6, NPR2 activator 1 and NPR1 activator -1.
Screening Nc1c(C(=O)NCC2CCCO2)sc2nc3c(c(-c4ccco4)c12)CC/C3=C\c1ccco1 (stereo unspecified) returned Casp6 inh 42*, NSD2 inh 12, CaV13 ICDI inh -19, FN deposition inh -4, NPR2 activator -5 and NPR1 activator -15.
Screening C[C@H](CO)N1C[C@H](C)[C@H](CN(C)C(=O)Nc2cccc3ccccc23)Oc2ccc(NC(=O)CCC(F)(F)F)cc2C1=O returned Casp6 inh 4.
O=C(O)Cc1ccc(N=Nc2c(O)c(C(=O)O)cc3ccccc23)cc1 was read as Casp6 inh 40*, NSD2 inh 39, CaV13 ICDI inh -4, FN deposition inh -7, NPR2 activator -4 and NPR1 activator -13.
For COc1ccc(OC(=O)N2C/C(=C/c3ccccc3)C(=O)/C(=C\c3ccccc3)C2)cc1 the results were Casp6 inh -2, NSD2 inh 0, CaV13 ICDI inh -6, FN deposition inh 11, NPR2 activator -3 and NPR1 activator -1.
For CCC(=O)N(C1=C(NC)C(=O)c2ccccc2C1=O)C(C)C the results were Casp6 inh 72*, CaV13 ICDI inh -5, FN deposition inh 0, NPR2 activator 7 and NPR1 activator -1.
For NCC[C@H]1CC[C@H](NC(=O)c2ccccc2F)[C@@H](CO)O1 the results were Casp6 inh 2 and FN deposition inh 9.
`O=C(NCc1ccc(F)cc1)[C@H]1C[C@H]2C(=O)N3CCC[C@H]3C(=O)N2[C@H]1c1ccc(O)cc1` gave Casp6 inh 3.
Screening Cc1ccc2c(c1)c1c(n2CC(O)CNC(CO)(CO)CO)CCCC1 (stereo unspecified) returned Casp6 inh -4, CaV13 ICDI inh 15, FN deposition inh -14, NPR2 activator 2 and NPR1 activator -1.
COc1cc(C2C(C#N)=C(N)OC3=C2C(=O)CCC3)c([N+](=O)[O-])cc1OC (stereo unspecified) was read as NSD2 inh 75*, CaV13 ICDI inh -6, FN deposition inh 3, NPR2 activator -11 and NPR1 activator -6.
Screening CN(C)C(=O)c1cccc(-c2ccccc2[C@H]2[C@@H](C#N)N(C(=O)C3CCCCC3)[C@H]2CO)c1 returned Casp6 inh 0 and FN deposition inh 7.
Screening CCCCC(NC(=O)Cc1c(C)c2cc3c(-c4ccccc4)coc3c(C)c2oc1=O)C(=O)O (stereo unspecified) returned Casp6 inh 60*, NSD2 inh 5, CaV13 ICDI inh -5, FN deposition inh -5, NPR2 activator 1 and NPR1 activator 1.
CC(=NNC(=S)Nc1ccc(C)cc1)c1ccccn1 was read as Casp6 inh 40*, NSD2 inh 21, CaV13 ICDI inh -7, FN deposition inh 0, NPR2 activator 6 and NPR1 activator 2.
`O=C(O)c1ccc(N/N=C/c2ccc(-c3ccccc3Cl)o2)cc1` gave Casp6 inh 6, CaV13 ICDI inh active, FN deposition inh -4, NPR2 activator -3 and NPR1 activator 5.
COc1ccccc1C#Cc1ccc2c(c1)O[C@H](CN(C)C)[C@H](C)CN([C@@H](C)CO)S2(=O)=O was read as Casp6 inh 3 and FN deposition inh 2.

Source: PubChem
